# Legend:
# [1] = tested on: Fusarium graminearum; assay: Fungicidal activity against Fusarium graminearum assessed as mycelial growth inhibition in potato dextrose agar at 50 ug/mL at 24 +/- 0.5 degC; type: functional
# How it was run: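 Single-concentration screen against G. zeae by mycelium growth rate test. Compound in acetone was mixed into PDA at 50 μg/mL, fungus cakes were placed on the plates and grown at 24 ± 0.5 °C, with an acetone blank and three replicates. Percent inhibition was recorded.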
# [2] = tested on: Botrytis cinerea; assay: Fungicidal activity against Botryotinia fuckeliana assessed as mycelial growth inhibition in potato dextrose agar at 24 +/- 0.5 degC; type: functional, organism-based
# How it was run: (§1)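 Mycelium growth rate test. Compounds in acetone were mixed into PDA at 100, 50, 25, 12.5 and 6.25 μg/mL, fungus cakes were placed on the plates and grown at 24 ± 0.5 °C, with an acetone blank and three replicates. Inhibition rates were measured, and EC50 and EC90 were estimated by logit analysis.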
# [3] = tested on: Fusarium graminearum; assay: Fungicidal activity against Fusarium graminearum assessed as mycelial growth inhibition in potato dextrose agar at 24 +/- 0.5 degC; type: functional, organism-based; how it was run: as §1
# [4] = tested on: Verticillium dahliae; assay: Fungicidal activity against Verticillium dahliae assessed as mycelial growth inhibition in potato dextrose agar at 24 +/- 0.5 degC; type: functional, organism-based; how it was run: as §1
# [5] = tested on: Rhizoctonia solani; assay: Fungicidal activity against Rhizoctonia solani assessed as mycelial growth inhibition in potato dextrose agar at 24 +/- 0.5 degC; type: functional, organism-based; how it was run: as §1
# [6] = tested on: Fusarium oxysporum f. sp. vasinfectum; assay: Fungicidal activity against Fusarium oxysporum f. sp. vasinfectum assessed as mycelial growth inhibition in potato dextrose agar at 24 +/- 0.5 degC; type: functional, organism-based; how it was run: as §1
# [7] = tested on: Colletotrichum orbiculare; assay: Fungicidal activity against Colletotrichum orbiculare assessed as mycelial growth inhibition in potato dextrose agar at 24 +/- 0.5 degC; type: functional, organism-based; how it was run: as §1
# [8] = tested on: Pythium aphanidermatum; assay: Fungicidal activity against Pythium aphanidermatum assessed as mycelial growth inhibition in potato dextrose agar at 24 +/- 0.5 degC; type: functional, organism-based; how it was run: as §1
smiles,measurement,setting,value
O=C(NC1CCCCCCCCCCC(=O)OCCC1)NS(=O)(=O)C1CCCCCCCCCCC1=O (stereo not drawn),inhibition at 50 µg/mL,[1],26.1%
Cc1ccnc(NC(=O)NS(=O)(=O)C2CCCCCCCCCCC2=O)n1 (stereo not drawn),inhibition at 50 µg/mL,[1],18.1%
COc1cc(Cl)nc(NC(=O)NS(=O)(=O)C2CCCCCCCCCCC2=O)n1 (stereo not drawn),inhibition at 50 µg/mL,[1],34.5%
COc1cc(OC)nc(NC(=O)NS(=O)(=O)C2CCCCCCCCCCC2=O)n1 (stereo not drawn),inhibition at 50 µg/mL,[1],26.5%
Cc1cc(C)nc(NC(=O)NS(=O)(=O)C2CCCCCCCCCCC2=O)n1 (stereo not drawn),inhibition at 50 µg/mL,[1],18.1%
CCc1cc(CC)nc(NC(=O)NS(=O)(=O)C2CCCCCCCCCCC2=O)n1 (stereo not drawn),inhibition at 50 µg/mL,[1],55.6%
CCCc1cc(CCC)nc(NC(=O)NS(=O)(=O)C2CCCCCCCCCCC2=O)n1 (stereo not drawn),inhibition at 50 µg/mL,[1],34.5%
CC(C)c1cc(C(C)C)nc(NC(=O)NS(=O)(=O)C2CCCCCCCCCCC2=O)n1 (stereo not drawn),inhibition at 50 µg/mL,[1],55.6%
Cc1ccc(NC(=O)NS(=O)(=O)C2CCCCCCCCCCC2=O)cc1 (stereo not drawn),inhibition at 50 µg/mL,[1],34.5%
COc1ccc(NC(=O)NS(=O)(=O)C2CCCCCCCCCCC2=O)cc1 (stereo not drawn),inhibition at 50 µg/mL,[1],18.1%
O=C(Nc1ccc(Cl)cc1)NS(=O)(=O)C1CCCCCCCCCCC1=O (stereo not drawn),inhibition at 50 µg/mL,[1],49%
O=C(Nc1ccccc1Cl)NS(=O)(=O)C1CCCCCCCCCCC1=O (stereo not drawn),inhibition at 50 µg/mL,[1],49%
O=C(Nc1ccc(F)cc1)NS(=O)(=O)C1CCCCCCCCCCC1=O (stereo not drawn),inhibition at 50 µg/mL,[1],18.1%
O=C(Nc1ccc(Cl)c(Cl)c1)NS(=O)(=O)C1CCCCCCCCCCC1=O (stereo not drawn),inhibition at 50 µg/mL,[1],55.6%
O=C(Nc1cc(Cl)ccc1Cl)NS(=O)(=O)C1CCCCCCCCCCC1=O (stereo not drawn),EC50,[2],7.8 µg/mL
same,EC90,[2],33.8 µg/mL
same,inhibition at 50 µg/mL,[1],81.6%
same,EC50,[3],31.5 µg/mL
same,EC90,[3],169 µg/mL
same,EC50,[4],22 µg/mL
same,EC90,[4],142 µg/mL
same,EC50,[5],38.9 µg/mL
same,EC90,[5],106 µg/mL
same,EC50,[6],19.5 µg/mL
same,EC90,[6],53.8 µg/mL
same,EC50,[7],13.5 µg/mL
same,EC90,[7],64.3 µg/mL
same,EC50,[8],16.7 µg/mL
same,EC90,[8],49.9 µg/mL
Cc1cccc(NC(=O)NS(=O)(=O)C2CCCCCCCCCCC2=O)c1 (stereo not drawn),inhibition at 50 µg/mL,[1],34.5%
Cc1ccc(NC(=O)NS(=O)(=O)C2CCCCCCCCCCC2=O)cc1C (stereo not drawn),EC50,[2],9.57 µg/mL
same,EC90,[2],35.9 µg/mL
same,inhibition at 50 µg/mL,[1],77.3%
same,EC50,[3],39 µg/mL
same,EC90,[3],176 µg/mL
same,EC50,[4],33.7 µg/mL
same,EC90,[4],484 µg/mL
same,EC50,[5],112 µg/mL
same,EC90,[5],556 µg/mL
same,EC50,[6],24 µg/mL
same,EC90,[6],98 µg/mL
same,EC50,[7],30.4 µg/mL
same,EC90,[7],105 µg/mL
same,EC50,[8],33.5 µg/mL
same,EC90,[8],124 µg/mL
O=C(Nc1cccc([N+](=O)[O-])c1)NS(=O)(=O)C1CCCCCCCCCCC1=O (stereo not drawn),inhibition at 50 µg/mL,[1],18.1%
O=C(Nc1cccc(Cl)c1)NS(=O)(=O)C1CCCCCCCCCCC1=O (stereo not drawn),inhibition at 50 µg/mL,[1],42%
CC(=O)c1ccc(NC(=O)NS(=O)(=O)C2CCCCCCCCCCC2=O)cc1 (stereo not drawn),inhibition at 50 µg/mL,[1],9.3%
O=C1CCCCCCCCCCC1S(=O)(=O)Nc1ccc(Cl)cc1 (stereo not drawn),EC50,[2],7.62 µg/mL
same,EC90,[2],39 µg/mL
same,inhibition at 50 µg/mL,[1],72.6%
same,EC50,[3],30 µg/mL
same,EC90,[3],414 µg/mL
same,EC50,[4],10.2 µg/mL
same,EC90,[4],55.3 µg/mL
same,EC50,[5],6.82 µg/mL
same,EC90,[5],57 µg/mL
same,EC50,[6],24.6 µg/mL
same,EC90,[6],293 µg/mL
same,EC50,[7],13.8 µg/mL
same,EC90,[7],54.8 µg/mL
same,EC50,[8],17.6 µg/mL
same,EC90,[8],59.6 µg/mL
O=C(Nc1cc(Cl)ccc1Cl)NS(=O)(=O)C1CCCCCC1=O (stereo not drawn),inhibition at 50 µg/mL,[1],18.1%
Cc1ccc(NC(=O)NS(=O)(=O)C2CCCCCC2=O)c(C)c1 (stereo not drawn),inhibition at 50 µg/mL,[1],9.3%
COc1cc(OC)nc(NC(=O)NS(=O)(=O)C2CCCCCC2=O)n1 (stereo not drawn),inhibition at 50 µg/mL,[1],18.1%
O=C(Nc1ccc(Cl)cc1)NS(=O)(=O)C1CCCCCC1=O (stereo not drawn),inhibition at 50 µg/mL,[1],18.1%
Cc1ccc(NC(=O)NS(=O)(=O)C2CCCCCC2=O)cc1 (stereo not drawn),inhibition at 50 µg/mL,[1],18.1%
O=C(Nc1ccc(Cl)c(Cl)c1)NS(=O)(=O)C1CCCCCC1=O (stereo not drawn),inhibition at 50 µg/mL,[1],18.1%
O=C(Nc1cc(Cl)ccc1Cl)NS(=O)(=O)C1CCCCC1=O (stereo not drawn),inhibition at 50 µg/mL,[1],26.5%
Cc1ccc(NC(=O)NS(=O)(=O)C2CCCCC2=O)c(C)c1 (stereo not drawn),inhibition at 50 µg/mL,[1],26.5%
COc1cc(OC)nc(NC(=O)NS(=O)(=O)C2CCCCC2=O)n1 (stereo not drawn),inhibition at 50 µg/mL,[1],18.1%
O=C(Nc1ccc(Cl)cc1)NS(=O)(=O)C1CCCCC1=O (stereo not drawn),inhibition at 50 µg/mL,[1],18.1%
Cc1ccc(NC(=O)NS(=O)(=O)C2CCCCC2=O)cc1 (stereo not drawn),inhibition at 50 µg/mL,[1],18.1%
O=C(Nc1ccc(Cl)c(Cl)c1)NS(=O)(=O)C1CCCCC1=O (stereo not drawn),inhibition at 50 µg/mL,[1],18.1%
COC(=O)Nc1nc2ccccc2[nH]1 [CARBENDAZIM],EC50,[3],1.95 µg/mL
same,EC90,[3],4.46 µg/mL
same,EC50,[4],18.2 µg/mL
same,EC90,[4],93.3 µg/mL
same,EC50,[5],1.41 µg/mL
same,EC90,[5],2.82 µg/mL
same,EC50,[6],0.54 µg/mL
same,EC90,[6],2.98 µg/mL
same,EC50,[7],39.8 µg/mL
same,EC90,[7],200 µg/mL
same,EC50,[8],20.4 µg/mL
same,EC90,[8],75.9 µg/mL
CC12CC1(C)C(=O)N(c1cc(Cl)cc(Cl)c1)C2=O (stereo not drawn) [PROCYMIDONE],EC90,[2],5.75 µg/mL
